The values that follow come from paper PMC12486192 (Clinical Pharmacology in Drug Development, 2025).

SMILES strings stand for the structures. Like-named read-outs stand apart in the source and are kept apart here.

Series [1] relates to uridine 5′ diphospho‐glucuronosyltransferases (UGTs; including UGT1A1, UGT1A8, UGT1A3, UGT1A9, and UGT1A10). The series can be described thus: In vitro enzyme substrate studies, UGTs. In kind it is in vitro ADME.
Series [2] can be described thus: Biliary excretion in bile-cannulated rats. In kind it is in vivo. Particulars: data not shown.
The nature of series [3]: Estimated first-pass metabolism in gut and liver. In kind it is in vivo, human.
A short description of series [4]: Metabolite profiling and identification in plasma and feces. In kind it is in vivo, human. Particulars: Part 1: oral 400 mg [14C]-imlunestrant solution. A digest of the protocol:
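Part 1 plasma was sampled predose and 0.5–264 h after the oral radiolabelled dose. It was extracted twice with acetonitrile (3 volumes), dried, and reconstituted in 10 mM ammonium formate pH 9.0:methanol (80:20). Separation was on a C18 column with 10 mM ammonium formate pH 9.0 / methanol, gradient 20% to 90% B. Fecal metabolites were identified if ≥1% of dose across time points.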

Series [5] is classed as in vivo, human. Particulars: Part 1: single oral 400 mg [14C]-imlunestrant solution. A digest of the protocol: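 Healthy women received a single oral 400 mg radiolabelled test compound solution (100 µCi). Urine was collected −12–0, 0–6, 6–12 and 12–24 h, then in 24-h intervals. Feces were pooled 0–24 h, then in 24-h intervals. Collection continued until ≥90% of dose was recovered and ≤1%/day for 2 consecutive days, or Day 22. Vomitus was collected within 4 h. Radioactivity was counted by LSC and reported as % and cumulative % of dose.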

The format of series [6] is in vivo, human.
The next series has as its system P‐glycoprotein. As to conditions: in vitro; cited from earlier work.
For series [7] the following is noted: similar to Biopharmaceutics Classification System Class 2 compounds; cited from earlier work.
A further series is described as follows: Safety and tolerability. The format is in vivo, human. An outline of the steps:
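AEs and SAEs were monitored to Day 59 (Part 1) or Day 46 (Part 2), with a follow-up call ~7 days after discharge. Part 2 gave two 200-mg oral tablets, then 4 h later a 45 µg (~1 µCi) radiolabelled IV infusion over 15 min. TEAEs were summarised by treatment, MedDRA v24.0 system organ class and preferred term. Severity (mild/moderate/severe) was graded by the investigator.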

For series [8] the following is noted: oral 200‐1200 mg once daily, patients, EMBER; cited from earlier work.
Series [9] has as its target cytochrome P450 (CYP) 3A4 (Homo sapiens, UniProt P08684). The experiment in a line: In vitro enzyme substrate studies, CYP3A4. In kind it is in vitro ADME.
Series [10] is classed as in vivo. Particulars: female, human, plasma, po, 400 mg.
The conditions of series [11]: cited from earlier work.
[12] abbreviates: Part 2: 45 µg [14C]-imlunestrant (1 µCi) IV infusion.
The mark [13] stands for this setting: female, human, plasma, intravenous, 45 µg.
Setting [14] is: female, human, plasma, iv, 45 µg.
Setting [15] is: female, human, plasma, po, 400 mg.
The mark [16] stands for this setting: Part 1: 400 mg [14C]-imlunestrant oral (N=8).

Chain of cytochrome P450 (CYP) 3A4 (P08684 whole entry): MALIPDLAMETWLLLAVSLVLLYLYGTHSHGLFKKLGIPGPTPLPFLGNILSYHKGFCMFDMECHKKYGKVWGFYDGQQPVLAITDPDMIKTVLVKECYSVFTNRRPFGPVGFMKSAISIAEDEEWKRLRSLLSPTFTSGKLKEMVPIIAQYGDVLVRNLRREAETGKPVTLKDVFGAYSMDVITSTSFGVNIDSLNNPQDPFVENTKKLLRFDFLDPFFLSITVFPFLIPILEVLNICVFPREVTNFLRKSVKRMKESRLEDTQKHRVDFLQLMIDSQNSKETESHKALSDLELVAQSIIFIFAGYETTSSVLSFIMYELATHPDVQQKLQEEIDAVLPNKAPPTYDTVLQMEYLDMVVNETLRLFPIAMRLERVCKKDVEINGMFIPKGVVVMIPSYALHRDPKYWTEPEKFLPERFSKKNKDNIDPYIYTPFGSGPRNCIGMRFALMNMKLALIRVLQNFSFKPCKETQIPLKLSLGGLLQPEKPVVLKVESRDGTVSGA

With `Oc1ccc2c3c(cnc2c1)-c1ccc(C(F)(F)F)cc1O[C@@H]3c1ccc(OCCN2CC(CF)C2)cc1` [Imlunestrant], the “Substrate of UGTs” value in series [1] is reported as “substrate”. Also, the “Fraction of oral dose appearing as a glucuronide metabolite in bile” value in [2] is on record as “substantial fraction”. Besides, in [3], the “Fraction passing through the portal vein extracted by first‐pass metabolism in the liver” value is reported as “Approximately 30%”. For the same molecule, the “Detectable in plasma up to” value in series [4] is reported as “up to 264 hours”. Moreover, the “Radioactivity recovered in the feces in the first 192 hours” value in series [5] was “Over 90%”. For the same molecule, in [5] (mean of 5 participants), the “Total radioactivity excreted via the feces” value was 97.3%. Moreover, in series [6] (setting [12]), the “Time to Cmax of [14C]‐imlunestrant after start of intravenous infusion” value was ≤ 15 min and the “Time to Cmax of total radioactivity after start of intravenous infusion” value was ≤ 15 min. In series [6] (setting [13]), the area under the curve (AUC) stood at 1.92 ng·h/mL, the peak level (Cmax) was 0.585 ng/mL, the Tmax worked out at 0.25 h and the half-life is 32.5 h. In [6] (setting [14]), this molecule gave a Vd of 1020 L and a clearance of 397 mL/min. Further, in [6] (setting [15]), the peak concentration (Cmax) was 38.7 ng/mL, the Tmax was determined as 4.37 h and the half-life is 32.1 h. Moreover, the “Substrate of the efflux transporter P‐glycoprotein” value in the series on P‐glycoprotein was “in vitro substrate”. Moreover, the Permeability result in [7] is reported as “moderate to high”. Besides, in “Safety and tolerability” (setting [16]), the “All TEAEs: % of participants with TEAEs” value is 100% and the “All TEAEs: number of participants with TEAEs” value is reported as 8. The “All TEAEs: number of TEAEs” value in “Safety and tolerability” (Part 2: 400 mg imlunestrant oral tablets + 45 µg [14C]-imlunestrant IV (N=8)) was 5. Further, in the series “Safety and tolerability” (single 400 mg oral solution or tablet/intravenous dose, fasted, healthy women), the Tolerability result is listed as “well tolerated”. In addition, in [8], the “Dose dependence of Cmax and AUC0‐∞” value is given as “dose‐proportional increase”; the “Geometric mean t1/2” value is 25 to 30 h; the Median tmax entry is on record as “approximately 4 hours”. Moreover, the “Substrate of CYP3A4” value in series [9] was “substrate”. Moreover, in series [10], the highest level (Cmax) was 117 ng/mL and the half-life is 33.7 h.

Consider `C[C@]12CC[C@@H]3c4ccc(O)cc4C[C@@H](CCCCCCCCC[S+]([O-])CCCC(F)(F)C(F)(F)F)[C@H]3[C@@H]1CC[C@@H]2O` (stereo partly drawn) [fulvestrant], for which the Solubility result in series [11] is on record as “poorly soluble”.
